The subject of one assay is Plasmodium falciparum. The assay is described as follows: Antimalarial activity against Plasmodium falciparum. The format is functional, organism-based.
The subject of a further assay is BC1. The assay is described as follows: Cytotoxicity against human BC1 cells. The format is functional, cell-based.
The subject of a further assay is KB. The assay is described as follows: Cytotoxicity against human KB cells. The assay is classed as functional, cell-based.
In the next assay the test system is NCI-H187. The assay is described as follows: Cytotoxicity against human NCI-H187 cells. The format is functional, cell-based.
Another assay deals with Candida albicans. The assay is described as follows: Antifungal activity against Candida albicans. The assay is classed as functional, organism-based.
Assay [1] has as its system Mycobacterium tuberculosis. The assay is described as follows: Antimycobacterial activity against Mycobacterium tuberculosis H37Ra by microplate alamar blue assay. The format is functional. The procedure, abridged:
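Whole-cell microplate Alamar Blue test of M. tuberculosis H37Ra, read out as MIC in µg/mL. Isoniazid and kanamycin sulfate served as reference drugs.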

In brackets after ≈: the same amount, converted by molar mass. Activity calls are given as the source filed them. The rule behind the calls is not given here.

Take `C=CCC/C=C\C#CC#CCCCCCCCCCC[C@H]1C[C@@H](CO)OC1=O`: the outcome in the assay with Plasmodium falciparum, in the assay on BC1, with KB, in the assay on NCI-H187 and with Candida albicans was inactive.
Regarding `CCCCC[C@H](O)C#CC#CCCCCCCCCCC[C@H]1C[C@@H](CO)OC1=O` [DEBILISONE B], inhibition of growth in assay [1] (MIC) required 25 µg/mL (≈ 61.8 µM). Further, the result in the assay on Plasmodium falciparum, with BC1, in the assay on KB, with NCI-H187 and in the assay with Candida albicans was inactive.
Consider `CCCC/C=C/C#CC#CCCCCCCCCCC[C@H]1C[C@@H](CO)OC1=O` [DEBILISONE C], for which, in assay [1], the minimal inhibitory concentration (MIC) is 12.5 µg/mL (≈ 32.3 µM). Also, the outcome in the assay on Plasmodium falciparum, with BC1, in the assay on KB, in the assay on NCI-H187 and in the assay on Candida albicans was inactive.
In the case of `CCCC/C=C\C#CC#CCCCCCCCCCCCC[C@H]1C[C@@H](CO)OC1=O`, the result with Plasmodium falciparum, in the assay with BC1, in the assay on KB, in the assay with NCI-H187 and with Candida albicans was inactive.
Regarding `C=CCCCCCCC#CCCCCCCCCCC[C@@H]1C[C@@H](CO)OC1=O`, the outcome in the assay with Plasmodium falciparum, in the assay with BC1, in the assay with KB, with NCI-H187 and in the assay with Candida albicans was inactive.
`C=CCC/C=C/C#CC#CCCCCCCCCCC[C@H]1C[C@@H](CO)OC1=O` [DEBILISONE E] gave a minimal inhibitory concentration (MIC) in assay [1] of 25 µg/mL (≈ 65 µM). Moreover, the outcome in the assay with Plasmodium falciparum, with BC1, in the assay with KB, in the assay on NCI-H187 and with Candida albicans was inactive.
Take `CCCCCCC#CC#CCCCCCCCCCC[C@H]1C[C@@H](CO)OC1=O`: the result in the assay with Plasmodium falciparum, in the assay with BC1, with KB, in the assay on NCI-H187 and in the assay on Candida albicans was inactive.
Regarding `C=CCCCCCCC#CCCCC[C@@H]1C[C@@H](CO)OC1=O`, the result in the assay with Plasmodium falciparum, in the assay on BC1, with KB, in the assay with NCI-H187 and in the assay on Candida albicans was inactive.
